Test results reported in ChEMBL document CHEMBL4359903, “1,2,4-Oxadiazole derivatives targeting EGFR and c-Met degradation in TKI resistant NSCLC” (Eur J Med Chem, 2019).
Activity calls are given as the source filed them. No cut-off for these calls is given here.

Key:
NCI-H1975 = test: Antitumor activity against human NCI-H1975 cells harbouring EGFR L858R/T790M double mutant xenografted in athymic Nude-Foxn1nu BALB/c mouse assessed as tumor growth inhibition at 50 mg/kg, po administered once daily via gavage for 20 days in presence of gefitinib measured twice a week by caliper method relative to control; type: functional; settings: 480 h, read-out: TGI
How it was run: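 H1975 subcutaneous xenografts in female nude mice, randomized at about 50 mm3, n = 8 per group. Four arms gavaged once daily for 20 days: vehicle, gefitinib 50 mg/kg, test agent 50 mg/kg, or both at 50 mg/kg each. Tumor volume by calipers (width² × length × 0.52), measured twice weekly.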

[1] = molecular target: Hepatocyte growth factor receptor (Homo sapiens) (UniProt P08581); test: Induction of c-MET degradation in human MDA-MB-231 cells assessed as reduction in c-Met expression incubated for 48 hrs by immunoblot analysis; type: cell-based
How it was run: (§1)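 After 48 h treatment, cells were scraped and lysed in 1% SDS, 50 mM Tris-HCl pH 8.0, 10 mM EDTA with protease and phosphatase inhibitors. Lysates sonicated, protein measured by BCA, equal amounts run on SDS-PAGE and blotted to nitrocellulose. Primary antibodies (EGFR, c-Met, S473-Akt, Akt, GAPDH) used at 1:1000 overnight at 4 °C, HRP secondaries at 1:5000, ECL detection.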

[2] = test system: Epidermal growth factor receptor (Homo sapiens), P00533 [G719A,T790M]; test: Induction of EGFR G719A/T790M mutant degradation in human CL97 cells assessed as reduction in Akt phosphorylation at 0.4 to 0.8 uM incubated for 48 hrs by Western blot analysis; type: cell-based; how it was run: as §1

Chain of Hepatocyte growth factor receptor (Homo sapiens) (P08581 whole entry): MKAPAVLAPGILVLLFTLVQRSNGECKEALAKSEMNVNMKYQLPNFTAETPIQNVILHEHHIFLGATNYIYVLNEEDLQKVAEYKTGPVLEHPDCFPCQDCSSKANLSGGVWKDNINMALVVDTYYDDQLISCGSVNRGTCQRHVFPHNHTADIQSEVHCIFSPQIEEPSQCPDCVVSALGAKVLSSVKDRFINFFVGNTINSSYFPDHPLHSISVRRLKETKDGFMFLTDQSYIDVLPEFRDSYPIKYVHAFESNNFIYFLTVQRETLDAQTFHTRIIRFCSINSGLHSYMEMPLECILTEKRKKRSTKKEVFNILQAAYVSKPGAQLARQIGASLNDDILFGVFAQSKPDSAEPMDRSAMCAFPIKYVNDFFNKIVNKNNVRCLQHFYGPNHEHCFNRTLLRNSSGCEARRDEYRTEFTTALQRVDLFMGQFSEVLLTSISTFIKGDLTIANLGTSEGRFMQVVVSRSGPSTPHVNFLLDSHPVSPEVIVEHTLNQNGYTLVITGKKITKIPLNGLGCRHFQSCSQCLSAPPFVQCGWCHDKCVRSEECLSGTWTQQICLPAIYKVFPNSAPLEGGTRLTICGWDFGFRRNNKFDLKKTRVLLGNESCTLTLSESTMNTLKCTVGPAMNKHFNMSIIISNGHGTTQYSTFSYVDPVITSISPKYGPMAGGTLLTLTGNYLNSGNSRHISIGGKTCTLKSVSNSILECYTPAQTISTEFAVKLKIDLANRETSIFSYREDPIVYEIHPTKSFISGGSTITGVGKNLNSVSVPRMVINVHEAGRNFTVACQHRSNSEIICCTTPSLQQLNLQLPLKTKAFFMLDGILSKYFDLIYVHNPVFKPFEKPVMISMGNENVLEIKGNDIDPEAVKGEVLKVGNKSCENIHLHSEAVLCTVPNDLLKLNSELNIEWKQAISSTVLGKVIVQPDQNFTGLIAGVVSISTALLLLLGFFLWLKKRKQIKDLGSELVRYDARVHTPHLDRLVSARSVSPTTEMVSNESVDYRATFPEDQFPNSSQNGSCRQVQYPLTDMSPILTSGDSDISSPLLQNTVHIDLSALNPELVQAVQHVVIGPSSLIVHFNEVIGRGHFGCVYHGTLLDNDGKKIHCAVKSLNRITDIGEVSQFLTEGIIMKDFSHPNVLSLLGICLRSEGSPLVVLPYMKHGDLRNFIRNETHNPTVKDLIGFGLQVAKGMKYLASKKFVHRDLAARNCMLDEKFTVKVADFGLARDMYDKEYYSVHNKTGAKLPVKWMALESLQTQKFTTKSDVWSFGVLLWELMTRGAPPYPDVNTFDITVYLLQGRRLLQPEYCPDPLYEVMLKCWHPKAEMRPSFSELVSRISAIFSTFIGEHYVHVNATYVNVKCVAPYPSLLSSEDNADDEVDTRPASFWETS

For `O=C(Nc1cccc(-c2nc(-c3ccc(NC(=O)c4cccnc4)cc3Cl)no2)c1)Nc1ccc(NC(=O)C2CC2)c(C(F)(F)F)c1`, the inhibition in vivo at 50 mg/kg (NCI-H1975) was 72%, the Activity [1] was “Active” and the Activity [2] was “Active”.
